Screening results deposited in PubChem BioAssay by Broad Institute.
This is a sample that favours compounds with a hit; in the whole collection about 2.4% have one here.
CASP6 VEID inh = inhibitors of human caspase-6; P55212; purified caspase-6, Z-VEID-R110 cleavage fluorescence; inhibition, % at 12.5 µM; actives 0.53% (n = 350,000);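 active means mean inhibition across replicates at least about 35%, with every replicate also reaching that limit, limit read from the data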;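 further: 0% = median of neutral control wells and 100% = no fluorescence left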
Target sequence (P55212 24-179 limits assumed): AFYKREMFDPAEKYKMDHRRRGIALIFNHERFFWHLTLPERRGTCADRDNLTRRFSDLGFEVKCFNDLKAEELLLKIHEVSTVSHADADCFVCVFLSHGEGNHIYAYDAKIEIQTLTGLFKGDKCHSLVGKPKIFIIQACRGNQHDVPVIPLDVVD
Target sequence (P55212 194-293 limits assumed): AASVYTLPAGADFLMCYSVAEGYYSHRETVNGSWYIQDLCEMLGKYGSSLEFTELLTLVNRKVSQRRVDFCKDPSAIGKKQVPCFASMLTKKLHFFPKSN
ARNT TACC3 PPI = disruptors of human ARNT/TACC3 interaction; AlphaScreen His-ARNT PAS-B/GST-TACC3 binding, luminescence; TACC3 fragment carries E629A point mutation; Q9Y6A5; actives 0.66% (n = 390,000); inhibition, % at 9.99 µM;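 active means mean inhibition of replicates at least 50% and at least half of replicates each reaching 50%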;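 further: 0% = complete ARNT plus TACC3 wells and 100% = ARNT alone without TACC3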
PGC1a acetyl inh = modulators of PGC1a acetylation; inhibition, % at 15.6 µM; U2OS PGC1a acetylation, AlphaScreen anti-acetyl-lysine; with virally co-expressed GCN5 acetyltransferase; actives 0.17% (n = 350,000);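 active means every replicate shows inhibition of at least 40%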;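 further: 0% = neutral control wells and 100% = positive control wells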
S100A4 MyoIIA = blocks human S100A4 binding to myosin IIA peptide. P26447. S100A4/TAMRA-MyoIIA peptide fluorescence polarization. inhibition, % at 10.7 µM. actives 0.14% (n = 360,000);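 active means mean inhibition of at least 70% across replicates, with every replicate also reaching that level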
Target sequence (P26447 whole entry, looked up): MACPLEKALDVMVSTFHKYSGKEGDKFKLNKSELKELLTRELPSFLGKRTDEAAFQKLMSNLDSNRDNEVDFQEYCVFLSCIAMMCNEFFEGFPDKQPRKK
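Material: S100A4 monomer (human). Medium: Calcium-containing HEPES buffer, pH 7.2. Probe or stimulus: labelled myosin peptide probe, 5 nM. Compound dosing: one concentration per compound. Timing: polarization read 5 min after assay mix addition, stable 5–60 min. Benchmarks: DMSO as neutral control, TFP as positive control.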
rRNA inh HTS = inhibits bacterial ribosomal RNA function over humanized ribosomes; E. coli WT GFP vs humanized-ribosome RFP mutants, fluorescence, 24 h; active compounds read low; DMSO median 0, no signal -100; GFP signal change (wild-type ribosome), % (no concentration beside the values); actives 1.6% (n = 350,000);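 active means significant combined selectivity score with lowered wild-type GFP, culture density cut under 30%, mutant RFP and density less affected; inactive means any of these conditions unmet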
ERAP1 HTS inh = blocks human ERAP1 aminopeptidase activity. Q9NZ08. actives 0.15% (n = 340,000). AID 652197. recombinant ERAP1, Leu-AMC fluorescence, 60 min. inhibition, % at 10.7 µM;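 active means mean replicate inhibition of at least 30%, or all replicates individually reaching that 30% level; inactive means mean below 30% and not every replicate reaching it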;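 further: 0% = neutral control wells and 100% = L-leucinethiol positive control wells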
* marks the source's active call; other numbers are inactive results; · = not tested or not shown; + = active, no number.

SMILES	CASP6 VEID inh	ARNT TACC3 PPI	PGC1a acetyl inh	S100A4 MyoIIA	rRNA inh HTS	ERAP1 HTS inh
CC1(C)C=C2C(=NN(c3ccccc3)C(N)=C2C#N)CO1	84*	46*	·	10	13	1
C[C@H](CO)N1C[C@H](C)[C@@H](CN(C)Cc2ccc(C(=O)O)cc2)Oc2ccc(NS(=O)(=O)c3ccccc3)cc2CC1=O	1	·	5	-4	2	1
Nc1ccccc1SC(CC(=O)c1ccccc1)c1ccc([N+](=O)[O-])cc1 (stereo unspecified)	-1	·	2	1	-20*	-1
CCCCC(=O)NC(c1ccc(N(CC)CC)cc1)c1ccc2cccnc2c1O (stereo unspecified)	4	37	·	1	·	-3
O=C(O)/C=C/c1ccc([N+](=O)[O-])o1	61*	-4	·	-4	1	6
COc1ccccc1OCC(=O)Nn1c(=S)[nH]c2ncccc2c1=O	-3	-1	8	-2	14	2
Cc1cc(/C=C(/C#N)c2cccc(F)c2)c(C)n1-c1cccnc1	-7	-4	39	-4	-35*	-1
O=C(NCCCN1CCCCCC1)c1ccc(CS(=O)(=O)Cc2ccccc2F)o1	·	20	·	·	·	·
COc1ccccc1NC(=O)Nc1ccc2c(c1)C(=O)N(C)C[C@@H](OC)[C@@H](C)CN(C)[C@@H](C)CO2	·	-2	2	7	0	·
Cc1c(C)n(-c2ccccc2)c2ncnc(NCCCN(C)C)c12	5	-1	·	-27	12	-2
O=C1NN(c2ccccc2)C(=O)/C1=C/c1ccc(-c2ccc(C(=O)O)cc2)o1	35	0	·	-3	7	3
C=C(C)C(=O)Nc1cccc(C2=NOC3(C2)C[C@@H](C(N)=O)N(C(=O)C2(C)CC2)C3)c1 (stereo partly specified)	·	17	13	·	·	·
O=C(COC(=O)C12CC3CC(CC(Br)(C3)C1)C2)Nc1c(F)cccc1F	-2	0	·	-3	-27*	2
CCOc1ccc(NCC(=O)Nc2ccc(Cl)cc2C)cc1	·	2	-25	·	·	·
Nc1nc(N)c(C=Nc2ccc(Br)cc2)c(Nc2ccc(Br)cc2)n1	-1	5	·	-3	-25*	0
O=C(NCc1ccccn1)c1n[nH]c2ccccc12	·	24*	-1	·	·	·
O=C(CSc1nc2ccccc2o1)N/N=C/c1ccc(O)c(O)c1	63*	21	0	4	2	2
O=C(NC(CO)(CO)CO)c1coc(=O)c(Br)c1	·	-5	-12	·	·	·
CSCC[C@H](NC(=O)OC(C)(C)C)C(=O)N/N=C/c1cccc2cccnc12	2	62*	2	-8	3	3
CC(C)NC(=O)N(C)C[C@@H]1Oc2c(NC(=O)Nc3cccc4ccccc34)cccc2C(=O)N([C@H](C)CO)C[C@H]1C	-2	4	-11	101*	-7	·
O=C(COC(=O)c1ccc([N+](=O)[O-])s1)NC(c1ccccc1)c1ccccc1	2	-6	·	-6	4	-2
Cc1[nH]n(-c2ccc(Cl)cc2)c(=O)c1/C=N/c1nnc(-c2ccccc2)s1	·	+	·	·	·	·
CC(C)COc1ccc(C(=O)OCCN2CCCCC2)cc1	·	+	-4	-4	1	-2
C=CCn1c(-c2cc(-c3ccc(C)cc3)nc3ccccc23)n[nH]c1=S	4	0	18	-5	-29*	-2
Cc1noc(C)c1S(=O)(=O)N(C)C[C@@H]1OCCCC[C@H](C)Oc2ccc(NC(=O)Nc3ccccc3)cc2C(=O)N([C@@H](C)CO)C[C@H]1C	1	11	-9	10	6	2
SMILES	CASP6 VEID inh	ARNT TACC3 PPI	PGC1a acetyl inh	S100A4 MyoIIA	rRNA inh HTS	ERAP1 HTS inh
CCN1C(=O)[C@H]2[C@@H](c3ccc(-c4ccc(Cl)c(Cl)c4)c(OC)c3)N[C@@](C)(C(=O)OC)[C@H]2C1=O	0	-11	5	0	0	-1
Nc1nn(-c2ccccc2)nc1C(=O)OCc1ccccc1	-1	0	72*	-2	-7	-1
Cc1ccc(-n2[nH]c(C)c(/C=N/NC(=O)c3ccc(O)cc3O)c2=O)cc1	·	62*	1	·	·	·
O=C(NC1CCCCC1)[C@H]1[C@H](CO)[C@H]2Cn3c(cccc3=O)[C@H]2N1CC1CCOCC1	-1	-6	·	3	1	2
Cc1ccc(S(=O)(=O)N(C)C[C@@H]2OCCCC[C@H](C)Oc3ccc(NC(=O)Nc4ccccc4)cc3C(=O)N([C@@H](C)CO)C[C@H]2C)cc1	1	-9	-8	-9	0	1
Cc1cccc(C)c1Nc1c(-c2ccc(N3CCOCC3)cc2)nc2ncccn12	3	12	-8	-20	-25*	7
O=C(NCCCN1CCOCC1)c1ccc(CS(=O)(=O)Cc2ccccc2Cl)o1	·	+	-1	·	·	·
COc1ccc(N(C(=O)c2ccco2)C(C(=O)NC2CCCCC2)c2cccs2)cc1OC (stereo unspecified)	·	-4	-9	·	·	·
O=C(NCc1ccccc1)C1CCN(S(=O)(=O)c2cc([N+](=O)[O-])ccc2Cl)CC1	-1	·	·	3	0	-2
CSc1ccccc1-c1nnc(NC(=O)Cc2ccccc2)o1	2	1	·	5	8	0
COc1ccc(N2C(=O)Cc3ccccc3C2=O)cc1	43*	3	2	-3	4	2
O=C(Nc1cccc(F)c1)N1CC(=O)N2[C@H](C1)[C@H](c1ccc(Br)cc1)[C@@H]2CO	4	·	-3	2	-4	2
CCc1nc2ccccc2n1CCc1ccccc1	-3	-6	2	-12	-24*	-3
CCn1c(CCc2ccccc2)nc2ccccc21	-3	-3	-3	8	-23*	1
C[C@H]1CN([C@@H](C)CO)C(=O)c2cc(NC(=O)NC3CCCCC3)ccc2O[C@@H]1CN(C)C(=O)Nc1ccccc1	4	6	·	157*	6	-2
Cc1sc2nc(CN3CCOCC3)nc(N3CCN(S(=O)(=O)c4ccccc4)CC3)c2c1C	3	-3	-4	-9	-24*	-3
Cc1cccc(-n2c(C)cc(/C=C3\NC(=O)NC3=O)c2C)c1	5	-4	3	-4	2	1
COc1ccc2c3c([nH]c2c1)[C@@H](CO)N(C(=O)c1ccccn1)CC31CN(C(=O)C2CC2)C1	1	·	·	15	3	-2
Cc1ccc(-n2c(C)nc3ccsc3c2=O)cc1	-2	-22	·	-3	-36*	·
